Reference: ChEMBL document CHEMBL2157868, “Design, synthesis, and preliminary biological evaluation of 6-O-glucose-azomycin adducts for diagnosis and therapy of hypoxic tumors” (J Med Chem, 2012)
The source made the active and inactive calls. The calls are words filed in the database; no cut-off is given here.

Tests used:
[1] = Ratio of IAZA IC50 to compound IC50 for human MOO6X cells; type: functional
[2] = Cytotoxicity against human MOO6X cells after 3 days by MTT assay; type: functional, cell-based; conditions: 72 h
How it was run: (§1)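 MTT assay. Exponentially growing cells were seeded at 8 × 10² cells/well and held 24 h at 37 °C in 5% CO₂. Compound from a 2 mM stock in 95% ethanol was added, with a maximum final concentration of 1 mM. Exposure lasted 3 days at 37 °C. MTT was added for 4 h, formazan dissolved in DMSO, and absorbance read at 540 nm. IC50s were estimated from survival plots.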

HeLa [3] = assay: Cytotoxicity against human HeLa cells assessed as survival fraction under hypoxic condition to hypoxic condition plus sensitizer at 0.5 mM after 30 mins by clonogenic assay relative to control
HeLa [4] = assay: Cytotoxicity against human HeLa cells after 3 days by MTT assay; type: functional, cell-based; conditions: 72 h; how it was run: as §1
EMT6 [5] = assay: Cytotoxicity against mouse EMT6 cells assessed as survival fraction ratio under hypoxic condition at 0.5 mM incubated for 30 mins followed by compound wash out measured after 10 to 14 days by clonogenic assay relative to control; type: functional
How it was run: (§2)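 Clonogenic radiosensitization. Cells (300000 per dish, DMEM/F12) were grown 24 h at 37 °C, 5% CO₂, then exposed to compound for 30 min. Hypoxic dishes were degassed by six vacuum/N₂ cycles, and all dishes were shaken 30 min at room temperature. Dishes were ⁶⁰Co γ-irradiated (0–20 Gy) under N₂ or air, then trypsinized and replated. Colonies were grown 10−14 days, stained, and counted, in triplicate. Surviving fractions at 18 Gy were taken from survival plots.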

[6] = Cytotoxicity against mouse KBALB cells after 3 days by MTT assay; type: functional, cell-based; conditions: 72 h; how it was run: as §1
[7] = Cytotoxicity against mouse KBALB-STK cells after 3 days by MTT assay; type: functional, cell-based; conditions: 72 h; how it was run: as §1
EMT6 [8] = assay: Cytotoxicity against mouse EMT6 cells after 3 days by MTT assay; type: functional, cell-based; conditions: EMT6, 72 h; how it was run: as §1
[9] = Cytotoxicity against human MOO6X cells assessed as survival fraction ratio under hypoxic condition at 0.5 mM incubated for 30 mins followed by compound wash out measured after 10 to 14 days by clonogenic assay relative to control; type: functional; how it was run: as §2
[10] = target: T1, Solute carrier family 2, facilitated glucose transporter member 2 (Homo sapiens) (UniProt P11168); assay: Binding affinity to recombinant GLUT2 expressed in Xenopus oocytes assessed as inhibition of [14C]glucose uptake after 20 mins by liquid scintillation counting; type: cell-based; conditions: Oocyte
T1 sequence (whole entry): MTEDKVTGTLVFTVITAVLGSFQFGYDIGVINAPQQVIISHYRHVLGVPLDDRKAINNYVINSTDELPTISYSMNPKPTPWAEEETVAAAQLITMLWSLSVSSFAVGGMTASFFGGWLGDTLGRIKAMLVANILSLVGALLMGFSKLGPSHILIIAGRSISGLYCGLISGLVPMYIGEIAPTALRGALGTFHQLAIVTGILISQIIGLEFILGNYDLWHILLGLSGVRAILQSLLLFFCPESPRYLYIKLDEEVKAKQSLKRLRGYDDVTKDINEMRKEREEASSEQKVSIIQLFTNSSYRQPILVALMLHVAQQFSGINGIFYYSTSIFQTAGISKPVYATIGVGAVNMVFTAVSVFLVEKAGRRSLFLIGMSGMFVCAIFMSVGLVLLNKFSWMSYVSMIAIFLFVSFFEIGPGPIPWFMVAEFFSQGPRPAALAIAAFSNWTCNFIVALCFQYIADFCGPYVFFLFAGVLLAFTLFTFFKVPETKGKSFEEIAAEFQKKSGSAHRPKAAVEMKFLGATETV
How it was run: (§3)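 Xenopus oocytes expressing the GLUT were incubated in groups of 10−12 in Na⁺ transport medium (Hepes, pH 7.5) with [¹⁴C]glucose (1 μCi/mL) and inhibitor for 20 min at 20 °C. Oocytes were washed six times in ice-cold medium, dissolved in 1% SDS, and counted by liquid scintillation. Uptake inhibition was plotted against inhibitor concentration; for GLUT-2, EC50 came from four-parameter logistic fitting.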

[11] = target: T2, Solute carrier family 2, facilitated glucose transporter member 1 (Homo sapiens) (UniProt P11166); assay: Binding affinity to recombinant GLUT1 expressed in Xenopus oocytes assessed as inhibition of [14C]glucose uptake after 20 mins by liquid scintillation counting; type: cell-based; conditions: Oocyte; how it was run: as §3
T2 sequence (whole entry): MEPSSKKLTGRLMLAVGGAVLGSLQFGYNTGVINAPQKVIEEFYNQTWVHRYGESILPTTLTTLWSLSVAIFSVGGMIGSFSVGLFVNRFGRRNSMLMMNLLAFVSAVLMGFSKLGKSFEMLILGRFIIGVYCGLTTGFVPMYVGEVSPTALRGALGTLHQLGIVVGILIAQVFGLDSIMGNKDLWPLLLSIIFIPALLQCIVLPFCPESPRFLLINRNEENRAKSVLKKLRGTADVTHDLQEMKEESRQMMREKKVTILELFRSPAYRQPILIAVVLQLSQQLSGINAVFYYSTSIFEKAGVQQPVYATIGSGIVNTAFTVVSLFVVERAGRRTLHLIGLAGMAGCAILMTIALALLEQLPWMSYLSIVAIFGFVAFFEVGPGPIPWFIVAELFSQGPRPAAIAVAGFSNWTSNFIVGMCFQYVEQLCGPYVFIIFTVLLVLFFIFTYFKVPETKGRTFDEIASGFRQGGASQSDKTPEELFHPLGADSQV

EMT6 [12] = assay: Cytotoxicity against mouse EMT6 cells assessed as survival fraction ratio under hypoxic condition at 0.1 to 1 mM after 6 hrs relative to control; type: functional

Question: For `O=[N+]([O-])c1nccn1CC(O)COC[C@H]1OC(O)[C@H](O)[C@@H](O)[C@@H]1O` (mixture of isomers), which “Ratio IC50” value [1] is on record?
Answer: 10

Question: What about the IC50 [2] of the same molecule?
Answer: 50 µM

Question: And the Ratio (HeLa [3])?
Answer: 1.2

Question: And the IC50 (HeLa [4])?
Answer: 500 µM

Question: What about the Ratio (EMT6 [5]) of the same molecule?
Answer: 1

Question: What about the IC50 [6] of the same molecule?
Answer: 500 µM

Question: What about the IC50 [7] of the same molecule?
Answer: 500 µM

Question: And the IC50 (EMT6 [8])?
Answer: 600 µM

Question: What about the Ratio [9] of the same molecule?
Answer: 1

Question: For `O=[N+]([O-])c1nccn1/C=C/COC[C@H]1OC(O)[C@H](O)[C@@H](O)[C@@H]1O` (mixture of isomers), which Ratio (HeLa [3]) is on record?
Answer: 1.7

Question: And the ED50 [10]?
Answer: 500 µM

Question: And the Ratio (EMT6 [5])?
Answer: 1.4

Question: What about the IC50 (EMT6 [8]) of the same molecule?
Answer: > 1000 µM

Question: What about the Ratio [9] of the same molecule?
Answer: 1.3

Question: What about the inhibition [11] of the same molecule?
Answer: Active

Question: For `O=[N+]([O-])c1nccn1[C@H]1O[C@H](C[123I])[C@@H](O)[C@@H]1O` [IODOAZOMYCIN ARABINOSIDE], which IC50 [2] is on record?
Answer: > 1000 µM

Question: And the IC50 (HeLa [4])?
Answer: > 1000 µM

Question: And the IC50 [6]?
Answer: 500 µM

Question: And the IC50 [7]?
Answer: 500 µM

Question: What about the IC50 (EMT6 [8]) of the same molecule?
Answer: > 1000 µM

Question: What about the Ratio (EMT6 [12]) of the same molecule?
Answer: 1.5

Question: What does the source list for `O=[N+]([O-])c1nccn1CC([18F])COC[C@H]1OC(O)[C@H](O)[C@@H](O)[C@@H]1O` (mixture of isomers)?
Answer: IC50 [2]: > 1000 µM; Ratio (HeLa [3]): 1.3; IC50 (HeLa [4]): > 1000 µM; Ratio (EMT6 [5]): 1.2; IC50 [6]: > 1000 µM; IC50 [7]: > 1000 µM; IC50 (EMT6 [8]): > 1000 µM; Ratio [9]: 1.3
